Data reported in publication PMC5224916 (Journal of controlled release : official journal of the …, 2016).

Assays:
[1] = test system: Caco2, MCF7, and MDA-MB-231 cells; test: In vitro cellular uptake assays; format: cell-based, human; settings: 2 h incubation
Procedure, shortened: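 Caco2, MCF7 and MDA-MB-231 cells were incubated 2 h with free DiD or DiD-loaded plain or Fc-targeted nanoparticles, then fixed in 4% formalin in PBS. Membranes were labelled with a lipophilic dye and nuclei counterstained with DAPI; cells were examined by fluorescence microscopy. For competition, cells were pretreated 30 min with IgG Fc fragments.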

[2] = test system: intestinal epithelium (duodenum villi); test: In vivo intestinal uptake of nanoparticles; parameters: species or system CD-1 mice and nude mice; settings: 0.5 mg/kg oral gavage, 2 h, CD-1 and nude mice
MDM2 = MDM2 (Homo sapiens, UniProt Q00987); test: Western blotting of MDM2, p53 and p21 in breast cancer cells; format: cell-based; settings: 20 ng/mL, 24 h, MCF7 and MDA-MB-231 cells
MCF7 cells = test: Cell cycle distribution assay; format: cell-based, human; settings: MCF7, 24 h, tested 0, 20, 50, 100 ng/mL
[3] = Plasma pharmacokinetics after oral administration; format: in vivo; settings: 160 mg/kg oral, female CD-1 mice
Procedure, shortened: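 Female CD-1 mice were randomised into three groups and given a single oral dose of 160 mg/kg: free compound in PEG400:ethanol:saline (57.1:14.3:28.6), plain nanoparticles or Fc-targeted nanoparticles.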

[4] = test system: MDA-MB-231 orthotopic tumors; test: MDA-MB-231 orthotopic tumor model, in vivo efficacy; parameters: species or system nude mice; settings: 160 mg/kg/day oral
Procedure, shortened: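 Female athymic nu/nu mice, 4–6 weeks, received 1×10⁶ MDA-MB-231 cells in the second thoracic mammary fat pad under anaesthesia. After 2 weeks, mice were split into groups of 10. Dosing was by oral gavage, 5 days/week for 24 days: free compound in PEG400:ethanol:saline (57.1:14.3:28.6) or nanoparticles at 160 mg/kg/day, Fc-targeted form at 80 or 160 mg/kg/day; controls got vehicle. Mice with lung metastasis were counted at the end.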

MDA-MB-231 cells = test: Cell cycle distribution assay; format: cell-based, human; settings: MDA-MB-231, 24 h, tested 0, 20, 50, 100 ng/mL
Caco2 cell monolayers = test: Caco2 cell monolayer permeability assay; format: in vitro ADME, human; settings: apical to basolateral, 5 µg/mL, 120 min, 37°C, HPLC
Procedure, shortened: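 Caco2 cells grown on polycarbonate Transwell inserts, with monolayer integrity followed by TEER. Free or nanoparticle-formulated test compound (5 µg/mL) added apically; apical-to-basolateral transport tracked over 120 min by HPLC. Papp = (∂Q/∂t)/(A×C₀). For competition, cells were pretreated 30 min with IgG Fc fragments; transported Fc was quantified by human IgG Fc ELISA. Means ± SEM, at least three independent experiments.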

Chain of MDM2 (Q00987 whole entry): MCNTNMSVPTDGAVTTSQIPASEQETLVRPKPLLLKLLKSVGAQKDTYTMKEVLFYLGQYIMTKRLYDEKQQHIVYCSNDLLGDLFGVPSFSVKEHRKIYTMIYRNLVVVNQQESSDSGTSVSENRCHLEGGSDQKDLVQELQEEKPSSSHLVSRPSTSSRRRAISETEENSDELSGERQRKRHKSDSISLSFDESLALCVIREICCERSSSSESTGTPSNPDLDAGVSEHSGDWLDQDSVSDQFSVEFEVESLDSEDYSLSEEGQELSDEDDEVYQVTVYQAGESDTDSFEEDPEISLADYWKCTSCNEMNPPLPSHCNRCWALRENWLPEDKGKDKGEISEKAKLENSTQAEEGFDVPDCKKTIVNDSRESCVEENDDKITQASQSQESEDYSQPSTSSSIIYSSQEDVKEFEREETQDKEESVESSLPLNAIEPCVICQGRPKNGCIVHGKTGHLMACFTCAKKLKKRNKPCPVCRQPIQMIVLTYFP

SMILES: CCCCCCCCCCCCCCCCCCN1C(=CC=CC=CC2=[N+](CCCCCCCCCCCCCCCCCC)c3ccccc3C2(C)C)C(C)(C)c2ccccc21.[O-][Cl+3]([O-])([O-])[O-] [DiD, 1,1'-dioctadecyl-3,3,3',3'-tetramethylindodicarbocyanine perchlorate]
- Cellular uptake of DiD (fluorescence microscopy) [1]: unable to diffuse into the cells
- DiD fluorescence in the villi of the duodenum [2]: not observed

SMILES: COc1ccc2[nH]c3c(-c4cccc5ccccc45)nccc3c2c1 [SP141]
- Effect on MDM2, p53 and p21 expression (MDM2): did not show significant effects
- Concentration at which G2/M phase cell cycle arrest starts to be induced (MCF7 cells): 100 ng/mL
- Cmax (peak plasma concentration of SP141) [3]: 4.3 µg/mL
- Inhibition of MDA-MB-231 tumor growth ([4]; 5 days/week, Day 24): 51%
- Incidence of lung metastasis (mice with metastatic lesions in the lungs) ([4]; 24 days, 10 mice/group): 4/10
- Concentration at which G2/M phase cell cycle arrest starts to be induced (MDA-MB-231 cells): 100 ng/mL
- Apparent permeability coefficient (Papp) (Caco2 cell monolayers): 7e-05 cm/s
